In ChEMBL document CHEMBL1765011, “Synthesis and c-Met kinase inhibition of 3,5-disubstituted and 3,5,7-trisubstituted quinolines: identification of 3-(4-acetylpiperazin-1-yl)-5-(3-nitrobenzylamino)-7- (trifluoromethyl)quinoline as a novel anticancer agent” (J Med Chem, 2011):
pIC50: −log10 of the molar value. The source made the active and inactive calls. The rule behind the calls is not given here.

Assays:
[1] = Cmax in mouse at 20 mg/kg, po; format: ADME, organism-based; parameters: dose 20 mg/kg, route oral; conditions: in vivo
Procedure, shortened: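 Oral 20 mg/kg single dose to mice, vehicle DMSO/Tween 80/normal saline. Cmax was read from the plasma concentration-time profile. Average of three runs.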

[2] = target: T1, Hepatocyte growth factor receptor (Homo sapiens, UniProt P08581); assay: Inhibition of purified recombinant c-Met after 60 mins by ELISA
[3] = target: T1, Hepatocyte growth factor receptor; assay: Inhibition of c-Met phosphorylation in human MKN45 cells at 0.1 to 3 uM after 4 hrs by Western blotting; format: cell-based; conditions: MKN-45
Procedure, shortened: (§1)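 Exponentially growing cells were treated with compound for 4 h at 37 °C and lysed in SDS sample buffer. Lysates were run on 10% SDS-PAGE and blotted to nitrocellulose. Blots were probed for phospho-c-Met and total c-Met, with GAPDH as loading control, and detected by ECL.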

[4] = target: Receptor tyrosine-protein kinase erbB-2 (Homo sapiens, UniProt P04626); assay: Inhibition of ErbB2
Procedure, shortened: (§2)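 ELISA on plates precoated with 20 μg/mL poly(Glu,Tyr) 4:1. Buffer: 10 μM ATP, 50 mM HEPES pH 7.4, 50 mM MgCl2, 0.5 mM MnCl2, 0.2 mM Na3VO4, 1 mM DTT, compound in 1% DMSO. Purified kinase was added and incubated 60 min at 37 °C. Phosphotyrosine was detected with PY99 then HRP anti-mouse IgG, o-phenylenediamine, A490. IC50 was taken from inhibition curves.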

[5] = target: Proto-oncogene tyrosine-protein kinase receptor Ret (Homo sapiens, UniProt P07949); assay: Inhibition of RET
[6] = target: Hepatocyte growth factor receptor (Mus musculus) (UniProt P16056); assay: Inhibition of TPR-c-Met phosphorylation expressed in mouse BAF3 cells at 0.1 to 3 uM after 4 hrs by Western blotting; format: cell-based; procedure, shortened: as §1
[7] = target: Vascular endothelial growth factor receptor 1 (Homo sapiens, UniProt P17948); assay: Inhibition of Flt-1; procedure, shortened: as §2
[8] = target: Fibroblast growth factor receptor 1 (Homo sapiens, UniProt P11362); assay: Inhibition of FGFR1
NIH3T3 [9] = assay: Antiproliferative activity against mouse NIH/3T3 cells after 72 hrs; format: functional, cell-based; conditions: NIH3T3, 72 h
Procedure, shortened: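 Cells were seeded and exposed next day to a range of compound concentrations for 72 h. Proliferation was read by sulforhodamine B or MTT assay, and IC50 derived.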

NCI-H441 = assay: Antiproliferative activity against human NCI-H441 cells after 72 hrs; conditions: NCI-H441, 72 h
[10] = target: Tyrosine-protein kinase ABL1 (Homo sapiens, UniProt P00519); assay: Inhibition of Abl; procedure, shortened: as §2
SNU-5 = assay: Antiproliferative activity against human SNU5 cells after 72 hrs; conditions: SNU-5, 72 h
[11] = Antitumor activity against human U87MG cells xenografted in nude mouse assessed as tumor growth inhibition at 100 mg/kg, ip qd for 14 days relative to control; format: functional, U-87MG ATCC; conditions: U-87 MG, 336 h, route intraperitoneal
Procedure, shortened: (§3)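 Tumor cells, (5-10)×10^6, were implanted sc in nude mice and grown to 700-800 mm3. Tumors were cut into 1 mm3 fragments and trocar-transplanted sc. At 100-150 mm3, mice were randomized (n = 6) to vehicle or ip dosing daily. Volumes were measured twice weekly by caliper, TV = length×width²/2. % inhibition used final-day versus day-1 change against vehicle, with Student's t test.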

[12] = target: Insulin-like growth factor 1 receptor (Homo sapiens, UniProt P08069); assay: Inhibition of IGF1R
NIH3T3 [13] = assay: Antitumor activity against mouse NIH/3T3 cells expressing TPR-Met xenografted in nude mouse assessed as tumor growth inhibition at 100 mg/kg, ip qd for 14 days relative to control; format: functional; conditions: 336 h, route intraperitoneal; procedure, shortened: as §3
[14] = target: T1, Hepatocyte growth factor receptor; assay: Inhibition of c-Met in human MKN45 cells assessed as AKT phosphorylation at 0.1 to 3 uM after 4 hrs by Western blotting; format: cell-based; conditions: MKN-45
Procedure, shortened: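 Exponentially growing cells were exposed to compound for 4 h at 37 °C and lysed in SDS sample buffer. Lysates were resolved on 10% SDS-PAGE and blotted. Blots were probed for phospho- and total ERK1/2 and AKT, with GAPDH loading control, and detected by ECL.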

[15] = target: Hepatocyte growth factor receptor (Mus musculus) (UniProt P16056); assay: Inhibition of TPR-c-Met phosphorylation expressed in mouse […] cells at 0.1 to 3 uM after 4 hrs by Western blotting; format: cell-based; procedure, shortened: as §1
[16] = target: Platelet-derived growth factor receptor alpha (Homo sapiens, UniProt P16234); assay: Inhibition of PDGFRalpha; procedure, shortened: as §2
BXPC-3 = assay: Antiproliferative activity against human BxPC3 cells after 72 hrs; conditions: BXPC-3, 72 h

T1 sequence (P08581 whole entry): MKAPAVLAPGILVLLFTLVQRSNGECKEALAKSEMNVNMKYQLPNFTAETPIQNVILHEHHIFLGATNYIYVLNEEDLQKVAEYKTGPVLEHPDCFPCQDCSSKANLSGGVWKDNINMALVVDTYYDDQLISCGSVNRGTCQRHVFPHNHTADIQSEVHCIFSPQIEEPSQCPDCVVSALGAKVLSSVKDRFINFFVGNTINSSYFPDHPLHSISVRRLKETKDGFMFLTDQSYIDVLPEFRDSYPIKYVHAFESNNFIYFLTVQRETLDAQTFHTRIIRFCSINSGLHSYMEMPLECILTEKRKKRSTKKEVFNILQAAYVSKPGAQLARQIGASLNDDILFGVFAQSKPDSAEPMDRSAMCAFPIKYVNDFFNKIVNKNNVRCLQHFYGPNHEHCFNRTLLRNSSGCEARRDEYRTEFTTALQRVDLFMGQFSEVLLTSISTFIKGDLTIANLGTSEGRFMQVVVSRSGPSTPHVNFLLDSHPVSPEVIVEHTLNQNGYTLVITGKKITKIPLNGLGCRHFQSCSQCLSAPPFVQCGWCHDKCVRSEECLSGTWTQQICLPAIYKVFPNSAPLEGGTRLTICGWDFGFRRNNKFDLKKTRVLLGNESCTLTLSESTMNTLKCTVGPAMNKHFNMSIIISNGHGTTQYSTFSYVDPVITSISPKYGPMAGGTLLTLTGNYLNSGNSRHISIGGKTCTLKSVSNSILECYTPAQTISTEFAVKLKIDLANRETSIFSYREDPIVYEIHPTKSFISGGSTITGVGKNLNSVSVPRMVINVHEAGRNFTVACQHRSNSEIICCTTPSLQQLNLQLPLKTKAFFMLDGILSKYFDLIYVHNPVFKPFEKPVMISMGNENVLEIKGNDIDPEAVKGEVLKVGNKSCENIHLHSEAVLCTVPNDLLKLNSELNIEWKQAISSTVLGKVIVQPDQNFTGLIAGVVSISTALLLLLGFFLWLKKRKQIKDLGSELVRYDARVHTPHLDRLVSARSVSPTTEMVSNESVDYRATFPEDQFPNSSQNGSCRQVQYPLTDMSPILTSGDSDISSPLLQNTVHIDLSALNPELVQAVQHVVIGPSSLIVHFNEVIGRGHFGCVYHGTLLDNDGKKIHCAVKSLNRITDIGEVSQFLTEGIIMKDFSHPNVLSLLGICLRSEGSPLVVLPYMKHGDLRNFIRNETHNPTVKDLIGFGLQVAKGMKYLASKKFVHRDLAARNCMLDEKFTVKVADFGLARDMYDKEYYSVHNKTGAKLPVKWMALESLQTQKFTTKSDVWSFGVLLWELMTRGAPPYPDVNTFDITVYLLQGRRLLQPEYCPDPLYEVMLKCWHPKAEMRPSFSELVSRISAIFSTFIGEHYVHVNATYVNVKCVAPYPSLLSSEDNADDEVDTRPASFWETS
Sequence of Hepatocyte growth factor receptor (Mus musculus) (P16056 whole entry): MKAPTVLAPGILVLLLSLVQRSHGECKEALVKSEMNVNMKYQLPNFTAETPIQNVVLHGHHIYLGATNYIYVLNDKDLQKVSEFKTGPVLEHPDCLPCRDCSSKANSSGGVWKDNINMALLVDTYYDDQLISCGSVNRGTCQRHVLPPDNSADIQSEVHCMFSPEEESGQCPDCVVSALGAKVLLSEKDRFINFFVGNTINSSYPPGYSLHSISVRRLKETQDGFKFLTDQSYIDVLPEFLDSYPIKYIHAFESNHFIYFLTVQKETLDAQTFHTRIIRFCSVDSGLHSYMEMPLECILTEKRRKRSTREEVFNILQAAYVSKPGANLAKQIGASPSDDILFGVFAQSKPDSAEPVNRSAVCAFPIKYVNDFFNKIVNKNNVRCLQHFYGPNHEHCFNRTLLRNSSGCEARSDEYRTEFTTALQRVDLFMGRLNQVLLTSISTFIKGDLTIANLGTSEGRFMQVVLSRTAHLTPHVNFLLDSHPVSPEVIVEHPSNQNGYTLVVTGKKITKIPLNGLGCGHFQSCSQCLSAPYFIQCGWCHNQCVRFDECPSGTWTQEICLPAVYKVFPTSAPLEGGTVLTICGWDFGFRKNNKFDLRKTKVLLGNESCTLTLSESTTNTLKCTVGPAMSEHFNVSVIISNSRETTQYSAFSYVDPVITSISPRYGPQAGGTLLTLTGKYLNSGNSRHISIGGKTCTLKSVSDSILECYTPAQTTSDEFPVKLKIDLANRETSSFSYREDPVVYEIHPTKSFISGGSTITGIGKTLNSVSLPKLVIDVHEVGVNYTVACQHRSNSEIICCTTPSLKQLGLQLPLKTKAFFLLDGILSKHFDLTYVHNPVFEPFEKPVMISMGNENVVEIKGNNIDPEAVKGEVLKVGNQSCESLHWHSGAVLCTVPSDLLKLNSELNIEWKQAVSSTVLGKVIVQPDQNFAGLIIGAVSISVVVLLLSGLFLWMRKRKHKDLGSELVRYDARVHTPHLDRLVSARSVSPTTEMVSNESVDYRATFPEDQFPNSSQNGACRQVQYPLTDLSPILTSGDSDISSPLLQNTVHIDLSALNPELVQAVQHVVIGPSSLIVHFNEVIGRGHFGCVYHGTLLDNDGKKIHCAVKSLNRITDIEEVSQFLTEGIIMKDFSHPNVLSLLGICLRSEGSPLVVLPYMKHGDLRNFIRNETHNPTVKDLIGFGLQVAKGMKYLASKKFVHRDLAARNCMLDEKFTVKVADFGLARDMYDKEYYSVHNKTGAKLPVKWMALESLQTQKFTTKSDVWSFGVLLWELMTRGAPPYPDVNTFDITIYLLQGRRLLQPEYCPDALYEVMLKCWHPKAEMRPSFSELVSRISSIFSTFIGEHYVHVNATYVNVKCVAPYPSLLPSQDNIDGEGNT
Sequence of Tyrosine-protein kinase ABL1 (P00519 whole entry): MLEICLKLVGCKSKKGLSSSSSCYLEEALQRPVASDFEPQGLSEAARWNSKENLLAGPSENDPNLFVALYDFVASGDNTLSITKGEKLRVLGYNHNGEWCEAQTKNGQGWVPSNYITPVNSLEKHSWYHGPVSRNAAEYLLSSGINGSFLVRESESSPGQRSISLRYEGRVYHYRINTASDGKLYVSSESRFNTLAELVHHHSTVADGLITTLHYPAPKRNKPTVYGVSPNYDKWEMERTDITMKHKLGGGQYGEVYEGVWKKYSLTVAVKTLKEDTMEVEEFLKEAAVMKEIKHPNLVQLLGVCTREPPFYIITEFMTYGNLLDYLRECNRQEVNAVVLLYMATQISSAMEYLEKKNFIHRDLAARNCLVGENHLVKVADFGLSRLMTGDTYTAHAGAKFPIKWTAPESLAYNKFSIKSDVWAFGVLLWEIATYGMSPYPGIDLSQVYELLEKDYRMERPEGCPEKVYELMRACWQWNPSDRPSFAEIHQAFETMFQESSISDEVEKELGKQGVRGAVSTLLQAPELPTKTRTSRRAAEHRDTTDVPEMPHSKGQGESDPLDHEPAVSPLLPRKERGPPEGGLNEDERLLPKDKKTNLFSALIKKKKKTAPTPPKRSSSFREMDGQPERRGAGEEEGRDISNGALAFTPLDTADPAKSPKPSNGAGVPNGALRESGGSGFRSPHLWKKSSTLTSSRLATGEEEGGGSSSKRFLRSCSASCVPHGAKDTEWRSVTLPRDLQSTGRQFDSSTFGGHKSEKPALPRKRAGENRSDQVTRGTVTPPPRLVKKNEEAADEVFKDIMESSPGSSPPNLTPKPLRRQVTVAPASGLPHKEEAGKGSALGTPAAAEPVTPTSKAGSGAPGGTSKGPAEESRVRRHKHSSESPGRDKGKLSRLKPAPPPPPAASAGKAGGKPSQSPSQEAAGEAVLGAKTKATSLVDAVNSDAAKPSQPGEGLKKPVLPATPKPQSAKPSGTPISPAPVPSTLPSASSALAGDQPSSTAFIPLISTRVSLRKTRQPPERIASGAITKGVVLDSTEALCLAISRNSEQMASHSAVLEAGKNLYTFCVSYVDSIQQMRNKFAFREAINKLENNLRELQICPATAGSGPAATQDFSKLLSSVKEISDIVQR
Sequence of Receptor tyrosine-protein kinase erbB-2 (P04626 whole entry): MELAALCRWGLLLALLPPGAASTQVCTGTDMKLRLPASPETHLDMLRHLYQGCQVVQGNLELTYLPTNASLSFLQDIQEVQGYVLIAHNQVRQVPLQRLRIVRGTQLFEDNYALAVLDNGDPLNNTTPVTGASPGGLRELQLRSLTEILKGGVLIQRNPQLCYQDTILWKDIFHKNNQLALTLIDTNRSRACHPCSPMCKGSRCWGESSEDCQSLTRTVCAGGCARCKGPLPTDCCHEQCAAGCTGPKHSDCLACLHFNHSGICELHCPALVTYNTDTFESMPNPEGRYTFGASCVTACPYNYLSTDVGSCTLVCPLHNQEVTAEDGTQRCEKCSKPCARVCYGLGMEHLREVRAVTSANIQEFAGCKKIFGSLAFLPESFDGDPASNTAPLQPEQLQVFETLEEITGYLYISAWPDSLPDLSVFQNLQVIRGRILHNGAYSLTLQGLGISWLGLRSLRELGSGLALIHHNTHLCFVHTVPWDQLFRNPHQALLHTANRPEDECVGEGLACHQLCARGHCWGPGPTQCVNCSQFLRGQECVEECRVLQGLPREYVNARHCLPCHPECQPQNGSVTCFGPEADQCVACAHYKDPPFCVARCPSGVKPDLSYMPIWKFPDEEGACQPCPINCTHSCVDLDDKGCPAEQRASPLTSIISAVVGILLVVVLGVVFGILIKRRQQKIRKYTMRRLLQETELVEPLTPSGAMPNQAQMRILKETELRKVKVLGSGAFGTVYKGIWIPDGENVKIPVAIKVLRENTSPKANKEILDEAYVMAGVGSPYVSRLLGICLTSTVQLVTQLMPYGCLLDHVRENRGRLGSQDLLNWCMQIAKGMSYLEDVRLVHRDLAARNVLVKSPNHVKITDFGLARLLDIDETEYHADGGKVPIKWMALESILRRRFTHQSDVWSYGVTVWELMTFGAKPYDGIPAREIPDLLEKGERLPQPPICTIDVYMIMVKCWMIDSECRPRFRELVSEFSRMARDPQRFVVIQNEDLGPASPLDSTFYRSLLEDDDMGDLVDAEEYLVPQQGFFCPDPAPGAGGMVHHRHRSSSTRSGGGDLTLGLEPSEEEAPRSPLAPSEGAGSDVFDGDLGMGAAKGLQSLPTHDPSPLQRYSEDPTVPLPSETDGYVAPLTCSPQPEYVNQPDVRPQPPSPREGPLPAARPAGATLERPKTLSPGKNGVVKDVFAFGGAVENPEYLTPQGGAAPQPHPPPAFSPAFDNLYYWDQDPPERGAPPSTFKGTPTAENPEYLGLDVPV

Cmax [1]: 316 ng/mL
pIC50 [2]: 9.02
inhibition [3]: Active
pIC50 [4]: < 5.00
pIC50 [5]: < 5.00
inhibition [6]: Active
pIC50 [7]: < 5.00
pIC50 [8]: < 5.00
pIC50 (NCI-H441): ≤ 4.30
pIC50 [10]: < 5.00
pIC50 (SNU-5): 6.00
pIC50 [12]: < 5.00
inhibition [14]: Active
inhibition [15]: Active
pIC50 [16]: < 5.00
pIC50 (BXPC-3): 4.34
SMILES: CC(=O)N1CCN(c2cnc3cc(C(F)(F)F)cc(NCc4cccc([N+](=O)[O-])c4)c3c2)CC1
pIC50 (NIH3T3 [9]): ≤ 4.30
inhibition in vivo at 100 mg/kg [11]: 69%
inhibition in vivo at 100 mg/kg (NIH3T3 [13]): 68%
